Only some compounds are listed: those with a hit (about 2.1% of all), similar ones and a draw of the others.
STK33 kinase inh – blocks human STK33 kinase activity; 320,000 tested, 0.073% active; Q9BYT3; inhibition, % at 10 µM; purified STK33, MBP phosphorylation, ADP-Glo luminescence;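 active means inhibition at or above 25%, using the most active replicate where run in duplicate; inactive means inhibition below 25%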
GSK3A inh – human GSK-3 alpha kinase inhibition. P49840. 320,000 tested, 0.1% active. inhibition, % at 10 µM. AID 2650. ADP-Glo luminescence, 60 min;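 active means more than half of replicates show inhibition above 20%; inconclusive means some but at most half of replicates above 20% inhibition; inactive means no replicate shows inhibition above 20%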;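 further: GST-tagged GSK-3 alpha with peptide substrate and 25 µM ATP; 0% = DMSO neutral wells and 100% = GW8510 positive control wells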
MEKK3 PB1 HTS – modulators (inhibitors or enhancers) of MEK5 binding to human MEKK3 PB1 domain; bead-based flow cytometry, Alexa488-MEK5 binding to MEKK3; actives lie on both sides; 0 = blocked by unlabeled MEK5, 100 = vehicle; binding response (% of control), % at 10 µM; 290,000 tested, 1.4% active; AID 1529;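 active means binding response more than 3 SD above or below the average of its plate-row segment, actives on both sides; inconclusive means wells at one plate position flagged as instrument error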;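 further: Alexa488 bead fluorescence after subtracting the streptavidin-only scavenger bead signal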
MEKK2mut PB1 HTS – signal of MEK5 binding to mutant human MEKK2 PB1 domain | 290,000 tested, 0.35% active | bead flow cytometry, Alexa488-MEK5 binding to MEKK2 mutant | AID 1530 | percent response, % at 10 µM; in the data active means percent response above about 24%, passing the limit was not always enough
MEKK2 WT-MEK5 – raises or lowers MEK5 binding to wildtype human MEKK2 PB1 domain | 290,000 tested, 1.1% active | bead flow cytometry, Alexa488-MEK5 binding to MEKK2 WT; actives lie on both sides | AID 1531 | Q9Y2U5 | binding response (% of control), % at 10 µM; in the data active means binding response below about 67% or above about 130%; inconclusive means no clear call, values can overlap the other calls; inactive means in between
GSK3beta inhib – inhibitors of human GSK3beta kinase | P49841 | GST-GSK3beta kinase, ADP-Glo luminescence, 60 min; hits give low values | activity score (negative = inhibition), % at 10 µM | 300,000 tested, 0.038% active;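 active means more than half of replicate wells score below -50%, meaning over 50% inhibition versus plate controls; inconclusive means some replicates but at most half score below -50%; inactive means no replicate scores below -50%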;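 further: 0% = median DMSO wells and -100% = median GW8510 positive control wells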
Target sequence (P49841 whole entry, looked up): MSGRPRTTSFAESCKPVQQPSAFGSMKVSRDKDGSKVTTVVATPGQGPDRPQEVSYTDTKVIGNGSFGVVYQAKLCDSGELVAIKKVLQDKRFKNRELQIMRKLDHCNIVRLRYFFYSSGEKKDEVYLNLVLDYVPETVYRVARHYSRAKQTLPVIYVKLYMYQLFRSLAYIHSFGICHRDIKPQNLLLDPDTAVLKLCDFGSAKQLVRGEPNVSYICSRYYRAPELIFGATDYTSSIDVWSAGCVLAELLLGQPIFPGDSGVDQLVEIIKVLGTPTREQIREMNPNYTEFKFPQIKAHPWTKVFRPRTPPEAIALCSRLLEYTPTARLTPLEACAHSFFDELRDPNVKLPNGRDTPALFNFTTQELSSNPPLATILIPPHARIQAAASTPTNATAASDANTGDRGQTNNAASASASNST
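Test system – GST-tagged human GSK3beta kinase, cell-free · Incubation – 60 min enzyme reaction, room temperature · Signal – ADP-Glo luminescence · Also added – peptide substrate and ATP at 25 µM · Controls – DMSO neutral wells and GW8510 at 20 µM as positive · Buffer or medium – Tris/MgCl2 kinase buffer · Measure – Luminescence-derived activity versus plate DMSO and GW8510 wells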
MEKK2wt confirm – raises or lowers MEK5 binding to wildtype human MEKK2, retest | bead flow cytometry, Alexa488-MEK5 binding to MEKK2 WT; actives lie on both sides | binding response (% of control), % at 10 µM | shares compounds with MEKK3 PB1 HTS | 5,900 tested, 2.4% active; in the data active means binding response below about 16% or above about 210%; inactive means in between
MEKK2mut-MEK5 – signal of MEK5 binding to mutant human MEKK2, retest | shares compounds with MEKK3 PB1 HTS | bead flow cytometry, Alexa488-MEK5 binding to MEKK2 mutant | percent response, % at 10 µM | 5,900 tested, 2% active | AID 1893; in the data active means percent response mostly above about 71%, no sharp cut-off; inactive means mostly below about 38%;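 further: higher means compound restores mutant binding toward wildtype level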
MEKK3 confirm – MEKK3-MEK5 PB1 inhibition, single concentration confirmation; 5,900 tested, 1.8% active; shares compounds with MEKK3 PB1 HTS; binding response (% of control), % at 10 µM; AID 1894; bead flow cytometry, Alexa488-MEK5 binding to MEKK3; hits give low values;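 active means binding response below 72% of control, or above a set upper limit, though filed actives all read lower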;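 further: 100% = DMSO only wells and 0% = binding blocked by excess unlabeled MEK5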
Numbers without * were called inactive; u = inconclusive; x = no result given; [ ] = dose if it differs, or a comment.

SMILES	STK33 kinase inh	GSK3A inh	MEKK3 PB1 HTS	MEKK2mut PB1 HTS	MEKK2 WT-MEK5	GSK3beta inhib	MEKK2wt confirm	MEKK2mut-MEK5	MEKK3 confirm
Cc1ccc(-n2nnnc2SCC(=O)c2c(N)n(C3CC3)c(=O)[nH]c2=O)c(C)c1	-0.5	0.2	x	x	x	x	x	x	x
COc1ccc(NC(=O)c2ccc(Br)c(S(=O)(=O)N3CCOCC3)c2)cc1	-1.1	-0.2	100.0	0.0	97.0	-3.5	x	x	x
C/C(CC(=O)Nc1cc(C)ccn1)=N\NC(=O)c1ccccc1C	-2.7	0.5	91.0	-2.0	95.0	0.7	x	x	x
C#CCOCCOCCOCCNc1nc(N2CCN(C(=O)[C@H](CCCCN)n3cc([C@@H](N)CC(C)C)nn3)CC2)nc(N2CCN(C(=O)[C@H](Cc3cc4ccccc4[nH]3)n3cc([C@@H](N)Cc4ccc(O)cc4)nn3)CC2)n1	0.8	17.4	113.0	60.0*	187.0*	-1.6	232.0*	89.0*	110.0
O=C(Nc1ccccc1)c1ccc(NCc2ccco2)c(S(=O)(=O)N2CCOCC2)c1	0.4	-4.2	95.0	-4.0	97.0	0.3	x	x	x
CNC[C@H](Cc1ccccc1)NC[C@@H](Cc1cccc2ccccc12)NCCc1ccc(C)cc1	2.9	17.3	121.0	120.0*	364.0*	-8.7	255.0*	100.0*	116.0
CCNc1nc(N2CCCCC2)nc(-n2nnc(C(=O)OCC)c2C)n1	2.2	-2.6	60.0*[inhibitor]	-12.0	61.0*[inhibitor]	5.5	67.0	0.0	101.0
COc1ccc(NC(=O)N2CCN(c3cccc(C(F)(F)F)c3)CC2)cc1	-1.8	1.0	0.0*[inhibitor]	-21.0	0.0*[inhibitor]	-2.1	97.0	-4.0	101.0
CCC(Nc1ccc(OC)cc1)C(=O)N/N=C/c1ccc([N+](=O)[O-])cc1 (stereo not given)	1.2	1.3	105.0	0.0	96.0	0.6	x	x	x
O=C(/C=C/c1cccs1)N1CCC2(CC1)Oc1ccc(Cl)cc1C(=O)C21CC(c2cccnc2)=NO1 (stereo not given)	-1.1	-1.6	83.0	3.0	84.0	0.6	x	x	x
CCOc1ccc(Nc2nc(Cl)nc(NCCO)n2)cc1	-0.4	-0.5	131.0*	0.0	104.0	0.5	110.0	1.0	104.0
COc1ccc(-c2cc(C(=O)NNC3=NCCC3)c3c(C)nn(-c4ccccc4)c3n2)cc1	0.1	2.3	97.0	-2.0	101.0	3.2	x	x	x
CCn1ccnc1CNC(=O)C1CCC(=O)N(Cc2ccccc2F)C1 (stereo not given)	0.0	-1.4	100.0	0.0	101.0	2.0	x	x	x
Cc1ccccc1-n1c(O)c(/C=N/N2CCCCC2c2cccnc2)c(=O)[nH]c1=O (stereo not given)	-2.0	x	173.0*	0.0	105.0	-1.3	104.0	3.0	101.0
Oc1cccc(C(O)CNCc2ccc(-c3ccccc3)cc2)c1 (stereo not given)	0.6	-1.2	105.0	2.0	128.0	-2.0	x	x	x
COc1cc(CNC2CCCC2)cc(Cl)c1OCc1ccc(F)cc1	0.4	4.9	98.0	25.0*	126.0	5.2	127.0	10.0	104.0
COc1ccc2nc(N(CCN(C)C)C(=O)c3ccc(C(=O)c4ccccc4)cc3)sc2c1	0.5	1.0	108.0	24.0*	146.0*	-0.4	148.0	18.0	102.0
NC(N)=N/N=C/c1ccc(OCc2ccc(Cl)cc2)cc1	4.3	1.6	96.0	29.0*	183.0*	-10.7	205.0	56.0	106.0
O=[N+]([O-])c1ccc(-c2ccc(/C=N/Nc3nc(N4CCCCC4)nc(N4CCCCC4)n3)o2)cc1	x	x	98.0	99.0*	101.0	0.5	99.0	-4.0	103.0
Nc1ccccc1C(=O)N/N=C1/C2CN3CCN(C2)CC1(Cc1ccccc1)C3	-0.6	-2.1	99.0	4.0	102.0	-0.7	x	x	x
CCC(=O)Nc1ccc(C(=O)CSc2nnc(-c3ccc(NS(C)(=O)=O)cc3)n2C)cc1OC	0.9	2.0	73.0*[inhibitor]	-1.0	94.0	0.6	103.0	4.0	104.0
COc1ccccc1NC(=O)CN1C(=O)CSC(C)C1=O (stereo not given)	0.0	-1.5	79.0	0.0	96.0	-2.2	x	x	x
CCOC(=O)C1CCN(C(=O)COc2ccc(N(C)S(=O)(=O)c3ccc(C)cc3)cc2)CC1	-1.5	-1.5	102.0	-4.0	96.0	-2.7	x	x	x
CNS(=O)(=O)c1cc(NC(=O)c2cncn2-c2ccccc2)ccc1C	2.1	1.1	102.0	2.0	98.0	-2.7	x	x	x
O=C(Cn1c(=O)c(=O)n(Cc2ccccc2)c2ccc(Cl)cc21)NCC1CCCO1 (stereo not given)	0.4	-0.7	x	x	x	1.2	x	x	x
Cn1cc(CNC(=O)c2sc3cccc(Cl)c3c2Cl)cn1	-2.9	-6.6	131.0*	11.0	102.0	1.5	96.0	2.0	101.0
Cc1nc2ccccc2nc1OCc1cccc([N+](=O)[O-])c1	-0.4	-1.6	101.0	-3.0	95.0	-0.6	x	x	x
COc1cccc(CNC(=O)C(CC(C)C)NC(=O)c2ccccc2C)c1 (stereo not given)	-2.3	1.4	97.0	0.0	98.0	-2.0	x	x	x
